Assay results reported in ChEMBL document CHEMBL1821664, “Sulfonamides as a new scaffold for hypoxia inducible factor pathway inhibitors” (Bioorg Med Chem Lett, 2011).
Calls of active or inactive are those of the source. The calls are words filed in the database; no cut-off is given here.

What was measured:
[1] = target: T1, Hypoxia inducible factors; HIF-1-alpha, HIF-2-alpha (Homo sapiens, UniProt Q16665+Q99814); experiment: Inhibition of HIF1alpha expression in human LN229 cells assessed as reduction of HIF-1alpha accumulation at <10 uM preincubated for 1 hr under normoxia condition followed by 24 hrs incubation under hypoxia condition by Western blotting; type: functional, cell-based; conditions: LN-229
[2] = target: T1, Hypoxia inducible factors; HIF-1-alpha, HIF-2-alpha; experiment: (§1) Inhibition of hypoxia-induced HIF1 activation in human LN229 cells expressing HRE-AP reporter gene preincubated for 1 hr under normoxia condition followed by 24 hrs incubation under hypoxia condition by HRE-luciferase reporter assay; type: cell-based
Procedure, shortened: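 HRE-luciferase dose-response: cells pre-treated 1 h, then 24 h hypoxia; luciferase measured in cell extracts; each compound run 5–21 times on separate days, in triplicate. IC50 obtained from a four-parameter logistic fit using a nonlinear mixed-effects model.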

[3] = target: T1, Hypoxia inducible factors; HIF-1-alpha, HIF-2-alpha; experiment: Inhibition of hypoxia-induced HIF1 activation in human LN229 cells expressing HRE-AP reporter gene at 2.5 uM preincubated for 1 hr under normoxia condition followed by 24 hrs incubation under hypoxia condition by HRE-luciferase reporter assay relative to control; values are per cent of control
[4] = target: T1, Hypoxia inducible factors; HIF-1-alpha, HIF-2-alpha; experiment: Inhibition of hypoxia-induced HIF1 activation in human LN229 cells expressing HRE-AP reporter gene at 10 uM preincubated for 1 hr under normoxia condition followed by 24 hrs incubation under hypoxia condition by HRE-luciferase reporter assay relative to control; values are per cent of control
[5] = target: T1, Hypoxia inducible factors; HIF-1-alpha, HIF-2-alpha; experiment: Inhibition of hypoxia-induced HIF1 activation in human LN229 cells expressing HRE-AP reporter gene at 5 uM preincubated for 1 hr under normoxia condition followed by 24 hrs incubation under hypoxia condition by HRE-luciferase reporter assay relative to control; values are per cent of control
[6] = target: T1, Hypoxia inducible factors; HIF-1-alpha, HIF-2-alpha; experiment: as §1, with “gene assessed as HRE remaining activity at 10 uM” for “gene”, “alkaline phosphatase” for “HRE-luciferase”, “assay relative to control” for “assay”; type: cell-based
Procedure, shortened: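 LN229-HRE-AP cells pre-treated 1 h with compound or vehicle (1% DMSO), then 24 h in 1% O2 hypoxia incubator; cells lysed and alkaline phosphatase activity measured. Hits were compounds reducing hypoxic AP induction >50%; single assay.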

[7] = target: T1, Hypoxia inducible factors; HIF-1-alpha, HIF-2-alpha; experiment: Inhibition of hypoxia-induced HIF1 activation in human LN229 cells expressing VEGF reporter gene assessed as VEGF expression at 10 uM after 24 hrs incubation under hypoxia condition by luciferase reporter assay; type: cell-based
Procedure, shortened: (§2)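 LN229 cells stably carrying a VEGF promoter-luciferase construct, pre-treated 1 h in normoxia with compound at 10 µM final, then 24 h in normoxia or hypoxia; luciferase measured in cell extracts; triplicate means ± SD.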

[8] = target: T1, Hypoxia inducible factors; HIF-1-alpha, HIF-2-alpha; experiment: Inhibition of HIF1alpha expression in human LN229 cells assessed as reduction of HIF-1alpha accumulation at 20 uM preincubated for 1 hr under normoxia condition followed by 24 hrs incubation under hypoxia condition by Western blotting; type: functional, cell-based; conditions: LN-229
Procedure, shortened: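 LN229 glioma cells were pre-treated for 1 h with compound at 20 µM final, then incubated under normoxia or hypoxia for 24 h. HIF-1α accumulation was read by Western blot, with HIF-1α and actin immunoblotted.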

[9] = target: T1, Hypoxia inducible factors; HIF-1-alpha, HIF-2-alpha; experiment: Inhibition of hypoxia-induced HIF1 activation in human LN229 cells expressing VEGF reporter gene assessed as VEGF expression at 10 uM preincubated for 1 hr under normoxia condition followed by 24 hrs incubation under hypoxia condition by luciferase reporter assay; type: cell-based; procedure, shortened: as §2
[10] = target: T1, Hypoxia inducible factors; HIF-1-alpha, HIF-2-alpha; experiment: Inhibition of HIF1alpha expression in human LN229 cells assessed as reduction of HIF-1alpha accumulation at 100 nM preincubated for 1 hr under normoxia condition followed by 24 hrs incubation under hypoxia condition by Western blotting; type: functional, cell-based; conditions: LN-229

Compound | inhibition [1] | IC50 [2] | residual activity [3] | residual activity [4] | residual activity [5] | Activity [6] | inhibition [7] | inhibition [8] | inhibition [9] | inhibition [10]
COc1ccc(S(=O)(=O)N(Cc2ccc3c(c2)C=CC(C)(C)O3)c2ccccc2)cc1OC | inactive | 593 nM | 18% | 1% | 2% | 28.9% | inactive | Active | Active | –
CC(C)C[C@H](NC(=O)[C@H](Cc1ccccc1)NC(=O)c1cnccn1)B(O)O | – | – | – | – | – | – | – | – | – | Active
COc1ccc(S(=O)(=O)N(Cc2ccc3c(c2)C=CC(C)(C)O3)CC(C)C)cc1OC | – | 672 nM | 21% | 1% | 6% | – | inactive | – | Active | –
CC1(C)C=Cc2cc(CN(Cc3ccccc3)S(=O)(=O)c3ccc(Br)cc3OC(F)(F)F)ccc2O1 | – | 508 nM | 15% | 1% | 2% | – | inactive | – | Active | –
CC(C)CN(Cc1ccc2c(c1)C=CC(C)(C)O2)S(=O)(=O)c1cccc2ccccc12 | – | 656 nM | 6% | 4% | 4% | – | inactive | – | Active | –
CC(C)CN(Cc1ccc2c(c1)C=CC(C)(C)O2)S(=O)(=O)c1cc(Cl)ccc1Cl | – | 731 nM | 23% | 1% | 5% | – | inactive | – | Active | –
COc1ccc(S(=O)(=O)N(Cc2ccc3c(c2)C=CC(C)(C)O3)C2CCCCC2)c(OC)c1 | – | 1270 nM | 24% | 1% | 5% | – | inactive | – | Active | –
CC(C)CN(Cc1ccc2c(c1)C=CC(C)(C)O2)S(=O)(=O)c1ccc([N+](=O)[O-])cc1 | – | 532 nM | 13% | 1% | 3% | – | inactive | – | Active | –
